High-throughput results (PubChem)
RGS4 block: human RGS4 inhibition; HEK293 M3R/RGS4 inducible, Fluo-4 calcium flux; hits give high values; triggered by carbachol at its EC20; B-score at 10 µM; 310,000 compounds, 0.45% hits;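 active = B-score, a plate-corrected calcium signal, over three deviations above library mean, with baseline fluorescence within five deviations of library mean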;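 note: RGS4 expression induced by doxycycline in cells with stable M3 receptor; B-score is computed from the integrated fluorescence ratio over baseline after carbachol; higher B-score means a larger calcium signal and so more RGS4 inhibition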
Target sequence (P49798 whole entry, looked up): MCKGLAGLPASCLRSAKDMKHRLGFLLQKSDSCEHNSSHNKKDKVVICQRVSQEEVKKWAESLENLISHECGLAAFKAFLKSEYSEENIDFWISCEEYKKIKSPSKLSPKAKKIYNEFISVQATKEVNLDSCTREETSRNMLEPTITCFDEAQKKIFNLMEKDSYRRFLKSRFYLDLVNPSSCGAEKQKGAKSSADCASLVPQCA
RGS4 pot: RGS4 potentiation or activation | HEK293 M3R/inducible RGS4, carbachol calcium flux Fluo4; hits give low values | B-score at 10 µM | 310,000 compounds, 0.92% hits;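 active = B-score of the integrated calcium signal more than 4 SD below the library mean, with starting fluorescence not abnormally high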;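 note: negative B-score means reduced calcium response which marks RGS4 activation or potentiation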
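Also added: carbachol at ECmax as muscarinic agonist stimulus; Assay system: HEK293 cells with stable M3R and inducible RGS4; Timing: overnight RGS4 induction, 30 min dye load 37 °C, 20 min compound RT; Measured by: Fluo4-AM (2 µM) calcium-flux fluorescence, kinetic read.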
MrgX1 ag: human MrgX1 receptor agonism, primary screen | Q96LB2 | MrgX1-HEK293 cells, Fluo-4 calcium fluorescence, agonist mode; hits give high values | B-score at 10 µM | 310,000 compounds, 0.44% hits | AID 588627;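 active = calcium response B-score plate-corrected fluorescence ratio at least 3 library SD, with starting fluorescence B-score inside 5 SD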
Target sequence (Q96LB2 whole entry, looked up): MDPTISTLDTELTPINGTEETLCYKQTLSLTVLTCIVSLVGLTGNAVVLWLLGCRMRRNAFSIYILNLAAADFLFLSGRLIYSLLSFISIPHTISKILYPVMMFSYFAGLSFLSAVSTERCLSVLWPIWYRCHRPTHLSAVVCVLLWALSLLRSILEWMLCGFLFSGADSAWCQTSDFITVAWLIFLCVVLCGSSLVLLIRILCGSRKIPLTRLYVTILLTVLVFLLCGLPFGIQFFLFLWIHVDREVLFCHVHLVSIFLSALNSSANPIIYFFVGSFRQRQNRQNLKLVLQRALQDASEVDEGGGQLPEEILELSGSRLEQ
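Material: HEK293 cells stably expressing human MrgX1 receptor | Quantity: 15,000 cells per well | Times: Cells plated overnight, dye loaded 0.5 h 37 °C, 0.5 h room temperature | Measured by: Kinetic Fluo-4 NW fluorescence of intracellular calcium | Control set: Positive and negative controls per plate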
MrgX1 PAM: allosterically activates human MrgX1 receptor signaling | MrgX1-HEK293, Fluo-4 calcium flux, FDSS; hits give high values | B-score at 10 µM | 310,000 compounds, 0.63% hits | AID 588675;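 active = plate-corrected calcium response at least 3 library SD above typical, normal starting fluorescence, not activating the receptor alone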;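 note: compound read alongside a low EC10 to EC30 dose of BAM8-22 agonist; peak minus trough fluorescence over baseline measured at the second addition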
MrgX1 antag: human MrgX1 receptor antagonism, primary screen; 310,000 compounds, 1.3% hits; AID 588676; B-score at 10 µM; MRGX1-HEK293 calcium flux, Fluo-4, BAM8-22 antagonism; hits give low values; Q96LB2;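 active = calcium-response B-score plate-corrected more than 3 library SD below zero, starting fluorescence within 5 deviations, no agonist response on first addition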;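 note: peak minus trough fluorescence over baseline after final BAM8-22 challenge near maximal dose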
Hits are given with their value; . = inactive; / = no result given. The list is not random: actives were taken first. Their share in the collection is about 3.5%.

SMILES	RGS4 block	RGS4 pot	MrgX1 ag	MrgX1 PAM	MrgX1 antag
CC1=C(C)CS(=O)N(S(=O)(=O)c2ccc(Cl)cc2)C1 (centres undefined)	.	.	52	.	.
COc1cc(/C=C2\SC(=S)N(C(C(=O)O)c3ccccc3)C2=O)ccc1O (centres undefined)	.	.	.	.	.
CCOC(=O)C1=C(COC(=O)c2cc(OC)c(OC)cc2[N+](=O)[O-])NC(=O)NC1C (centres undefined)	.	.	.	.	.
O=C(Nc1ccc(F)cc1)N(CCCN1CCOCC1)Cc1cc2cc3c(cc2[nH]c1=O)OCCO3	.	.	.	.	.
Cc1nc(-c2cccc(NC(=O)COc3ccc(Cl)cc3)c2)cs1	.	.	.	.	.
O=C(Nc1cc(Sc2ccccn2)cc([N+](=O)[O-])c1)c1ccc(Cl)cc1	.	-8	.	.	-6.1
C=C(C)C(=O)N1CC2(CC(c3cccc(NC(=O)/C(C)=C\C)c3)=NO2)C[C@H]1C(N)=O (some centres undefined)	.	.	.	.	-4.8
NS(=O)(=O)c1ccc(CNC(=O)/C=C/c2cccc(Cl)c2)cc1	.	.	.	.	.
CC1(C)Cc2c(C#N)c(NC3CCCCC3)nc(-c3ccco3)c2CO1	.	.	29.4	.	.
Cn1c(=O)cc(Nc2ccccc2)[nH]c1=O	.	.	.	.	.
C=CCN1C(=O)C(CC(=O)Nc2ccc(OCCC)cc2)N(CCCN2CCN(Cc3ccccc3)CC2)C1=S (centres undefined)	.	.	.	9.4	.
Cc1cccc(C)c1OCC(=O)Nc1ccccc1N1CCCCC1	.	.	.	7.4	.
N=C1/C(=C\c2ccc(-c3cccc(C(=O)O)c3)o2)C(=O)N=C2SC=C(c3ccccc3)N12	.	.	.	7.1	.
COc1ccc2ccccc2c1/C=N/NC(=O)c1nnn(-c2nonc2N)c1C(C)C	.	-7.1	.	.	.
Nc1c(C(=O)NC2CCCC2)c2nc3ccccc3nc2n1N	.	.	.	.	.
CC(OC(=O)c1cccc(S(=O)(=O)Nc2ccccc2F)c1)C(=O)NCc1ccc2c(c1)OCO2 (centres undefined)	.	.	.	.	.
Cc1cccn2c(=O)c3cc(C(=O)NC4CCCC4)c(=N)n(CCc4ccccc4)c3nc12	.	-8.1	.	.	.
Cc1cc(C)n2nc(SCC(=O)N(C)C)nc2n1	.	.	.	.	.
CCOc1ccc(OCc2ccc(C(=O)N3CCCCC3)o2)cc1	.	.	.	.	.
C#CCOCCOCCOCCNc1nc(N2CCN(C(=O)CCCCCCCCCCNC(=O)[C@H](CCCN=C(N)N)n3cc(C[C@@H](C)CC)nn3)CC2)nc(N2CCN(C(=O)CCCCCCCCCCNC(=O)[C@@H]([C@H](C)CC)n3cc(CCCCCN)nn3)CC2)n1	/	/	51.1	.	.
CCOC(=O)C1=C(C)NC(C)=C(C(=O)OCC)C1c1ccc(C)o1	.	.	.	.	.
CN(C)S(=O)(=O)c1cccc(C(=O)NCc2ccco2)c1	.	.	.	.	.
Cc1cc(NC(=O)c2c([N+](=O)[O-])c(C)nn2C)no1	.	.	.	.	-5
O=C(NCc1ccccn1)C1CCCN(Cc2cnn(-c3ccccc3)c2-n2cccc2)C1 (centres undefined)	.	-7.26	.	.	.
CCC(C)Nc1nc(N)c([N+](=O)[O-])c(NCCO)n1 (centres undefined)	.	.	.	17	.
SMILES	RGS4 block	RGS4 pot	MrgX1 ag	MrgX1 PAM	MrgX1 antag
CC(C)(C)OC(=O)N1CCC(C(=O)O)CC1	.	.	.	.	.
Oc1cccc(/C=N/N(Cc2ccccc2)c2ccccc2)c1	.	.	.	.	.
O=[N+]([O-])c1ccc(-c2ccc(/C=N/Nc3nc(NCc4ccccc4)nc(N4CCOCC4)n3)o2)cc1	.	.	.	13	.
O=C(c1ccc([N+](=O)[O-])s1)N1CCCc2ccccc21	.	-7.7	.	.	.
Cc1cccc(N=C2NC(=O)S/C2=C\c2ccco2)c1	.	.	.	.	.
CC12CCC(C/C1=N\OC(=O)c1ccc(F)cc1)C2(C)C (centres undefined)	.	.	.	8.4	.
Cc1ccccc1Nc1nnc(SCc2cc([N+](=O)[O-])cc3c2OCOC3)s1	.	.	.	.	.
CCN(CC)N=Nc1ccc(S(N)(=O)=O)cc1	.	.	.	.	.
COc1ccc(-n2c3c(cc(C(=O)Nc4ccc(C)cc4)c2=O)C(=O)CCC3)cc1	.	.	.	.	.
Cc1cc(C)nc(NC(N)=NC2CCCCC2)n1	.	.	.	.	.
COc1ccc(/C=N/NC(=O)C(=O)N2CCN(c3ccccc3OC)CC2)cc1	.	.	.	.	-4.8
CCOC(=O)c1c(/N=C/c2ccc(C)cc2O)sc2c1CCC2	.	.	.	.	.
COc1cc(OC)c(OC)cc1/C=C/C(=O)c1ccc(NS(=O)(=O)c2ccc(C)cc2)cc1	.	.	.	.	-4.8
COc1ccccc1Nc1nc(C)c(C(=O)Nc2ccccc2)s1	.	.	.	.	.
O=C(c1ccc(Cn2c(=O)[nH]c3ccccc3c2=O)cc1)N1CCN(c2ccccc2)CC1	.	.	.	.	.
COc1ccc(N2CCN(C(=O)c3cc(-c4cc(OC)ccc4OC)nc4ccccc34)CC2)cc1	.	-7	.	.	.
O=C(O)/C=C/c1ccc([N+](=O)[O-])o1	.	.	.	.	-5.2
NS(=O)(=O)c1ccc(N/N=C/c2ccncc2)cc1	.	.	.	.	.
CCOC(=O)N1CCN(c2ccc(C(C)=O)cc2F)CC1C (centres undefined)	.	.	.	.	.
C[C@H]1CN=C(Nc2ccccc2)N1CCCC1CCCC1	.	.	.	.	.
COc1cc(C2Oc3cc(C4Oc5cc(O)cc(O)c5C(=O)C4O)ccc3OC2CO)ccc1O (centres undefined)	.	.	.	8.8	.
COc1ccc2ccccc2c1-c1sc(Nc2ccccc2)n[n+]1-c1ccc(F)cc1	.	.	.	.	-5.9
NC(=S)c1cc2ccc(O)cc2oc1=O	.	.	/	/	/
COc1ccc(S(=O)(=O)Nc2ccc(C(F)(F)F)cc2)cc1OC	.	.	.	.	.
CCN(CC)CCC/C(=N\O)C(O)(c1ccccc1)c1ccccc1	.	-10	.	.	.
SMILES	RGS4 block	RGS4 pot	MrgX1 ag	MrgX1 PAM	MrgX1 antag
CC(C)c1ccccc1NC(=O)COC(=O)c1c2c(nc3ccccc13)CCN(Cc1ccccc1)C2	.	-8.1	.	.	.
c1ccc(OCCCN2CCCC2)cc1	.	.	.	.	.
COC1=C/C(=C/c2c(N)n3nc(CC(=O)N4CCCC4)sc3nc2=O)C=CC1=O	.	.	.	.	-5.9
O=C(NC1CCN(Cc2ccccc2)CC1)c1ccccc1OCc1ccccc1Cl	.	.	.	10	.
O=C(/C=C/c1cccc(Br)c1)NCC1CCCCC1	.	.	.	.	-7
COc1ccc(NC(=O)NC2CCCc3ccccc32)cc1 (centres undefined)	.	.	.	.	.
